Assay results from different studies.
RPS6KA5: Ribosomal protein S6 kinase alpha-5 (RPS6KA5, Homo sapiens, UniProt O75582)
RPS6KA5 C-terminal kinase domain: Ribosomal protein S6 kinase alpha-5, C-terminal kinase domain (RPS6KA5, Homo sapiens, UniProt O75582)
RPS6KA5 N-terminal kinase domain: Ribosomal protein S6 kinase alpha-5, N-terminal kinase domain (RPS6KA5, Homo sapiens, UniProt O75582)

C#Cc1n[nH]c2c(-c3cn([C@@H](C)c4ccccc4)c(=O)[nH]c3=O)cc(F)cc12  inhibition (RPS6KA5; enzyme activity; inhibitor; 0.1 µM): -1.9%
Cc1nn(C)cc1-c1nc2c(N3CCN(Cc4ccc(Cl)cc4)CC3)c(Cl)cnc2[nH]1  remaining binding (RPS6KA5 C-terminal kinase domain; binding; competition with immobilised ligand; 1 µM): 100%
C#Cc1n[nH]c2c(-c3cn([C@@H](C)c4ccccn4)c(=O)[nH]c3=O)cc(F)cc12  inhibition (RPS6KA5; enzyme activity; inhibitor; 0.1 µM): 2%
Nc1ncc(-c2nc(N3CCOCC3)nc(N3CCOCC3)n2)c(C(F)F)n1  remaining binding (RPS6KA5 N-terminal kinase domain; binding; competition with immobilised ligand; 10 µM): 88%
N#CC1(c2ccccn2)CCN(Cc2cc(C(=O)O)c(=O)n3ccccc23)CC1  remaining binding (RPS6KA5 C-terminal kinase domain; cell-free assay; competition with immobilised ligand; 1 µM): 83%
CC(C)(C)c1cc(C=C(C#N)C#N)cc(Br)c1O  remaining activity (RPS6KA5; enzyme activity; inhibitor; 0.5 µM): 108%
Cn1cc(-c2cc(F)cc(N3CCn4c(cc5c4CCCC5)C3=O)c2CO)cc(Nc2ccc(N3CCN(C4COC4)CC3)cn2)c1=O  inhibition (RPS6KA5; enzyme activity; inhibitor; 0.1 µM): 13%
O=c1[nH]c2ccccc2n1C1CCN(Cc2ccc(-c3[nH]c4cc5ncnc5cc4nc3-c3ccccc3)cc2)CC1  remaining signal (RPS6KA5; cell-free assay; 0.5 µM): 103%
Cn1cc(-c2cccc(N3CCc4c(sc5c4CC(C)(C)C5)C3=O)c2CO)cc(Nc2ccncn2)c1=O  inhibition (RPS6KA5; enzyme activity; inhibitor; 1 µM): 2%
Cn1cncc1[C@@](O)(COc1ccc(C#N)cc1-c1ccc(OC(F)(F)F)cc1)c1ccc(C#N)cc1  remaining binding (RPS6KA5 N-terminal kinase domain; cell-free assay; competition with immobilised ligand; 1 µM): 88%
